Values joined by “and” are separate entries in the source; they are usually repeats but may differ in a detail not shown here. Equal values may be shown once. Read-outs that look alike come from different tables or passages of the source.
Assays:
[1] = system: MDA-MB-231 breast cancer cells; assay: MTT assay on MDA-MB-231 cells; format: cell-based; details: Homo sapiens
Procedure, shortened: (§1)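 Cells kept in DMEM with 10% (v/v) FBS and 1% (v/v) streptomycin/penicillin at 37 °C and 5% CO2. About 10^4 cells/ml were seeded and grown for 24 h. Test compounds in DMSO were added at 6.25, 12.5, 25, 50 and 100 µg/ml for 24 and 48 h. Medium was replaced with 5 mg/mL MTT for 3–4 h. Formazan was dissolved in acidified isopropanol and read at 630 nm. Viability is expressed as % of untreated cells.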

[2] = MTT assay on oral epithelial normal cells; format: cell-based
Procedure, shortened: as §1

KSP ATPase [3] = molecular target: T1, KSP ATPase (Homo sapiens, UniProt P52732); assay: Microtubule-activated KSP ATPase end-point assay; format: biochemical; details: read-out: KSP ATPase inhibition [%]
T1 sequence (P52732 1-1056): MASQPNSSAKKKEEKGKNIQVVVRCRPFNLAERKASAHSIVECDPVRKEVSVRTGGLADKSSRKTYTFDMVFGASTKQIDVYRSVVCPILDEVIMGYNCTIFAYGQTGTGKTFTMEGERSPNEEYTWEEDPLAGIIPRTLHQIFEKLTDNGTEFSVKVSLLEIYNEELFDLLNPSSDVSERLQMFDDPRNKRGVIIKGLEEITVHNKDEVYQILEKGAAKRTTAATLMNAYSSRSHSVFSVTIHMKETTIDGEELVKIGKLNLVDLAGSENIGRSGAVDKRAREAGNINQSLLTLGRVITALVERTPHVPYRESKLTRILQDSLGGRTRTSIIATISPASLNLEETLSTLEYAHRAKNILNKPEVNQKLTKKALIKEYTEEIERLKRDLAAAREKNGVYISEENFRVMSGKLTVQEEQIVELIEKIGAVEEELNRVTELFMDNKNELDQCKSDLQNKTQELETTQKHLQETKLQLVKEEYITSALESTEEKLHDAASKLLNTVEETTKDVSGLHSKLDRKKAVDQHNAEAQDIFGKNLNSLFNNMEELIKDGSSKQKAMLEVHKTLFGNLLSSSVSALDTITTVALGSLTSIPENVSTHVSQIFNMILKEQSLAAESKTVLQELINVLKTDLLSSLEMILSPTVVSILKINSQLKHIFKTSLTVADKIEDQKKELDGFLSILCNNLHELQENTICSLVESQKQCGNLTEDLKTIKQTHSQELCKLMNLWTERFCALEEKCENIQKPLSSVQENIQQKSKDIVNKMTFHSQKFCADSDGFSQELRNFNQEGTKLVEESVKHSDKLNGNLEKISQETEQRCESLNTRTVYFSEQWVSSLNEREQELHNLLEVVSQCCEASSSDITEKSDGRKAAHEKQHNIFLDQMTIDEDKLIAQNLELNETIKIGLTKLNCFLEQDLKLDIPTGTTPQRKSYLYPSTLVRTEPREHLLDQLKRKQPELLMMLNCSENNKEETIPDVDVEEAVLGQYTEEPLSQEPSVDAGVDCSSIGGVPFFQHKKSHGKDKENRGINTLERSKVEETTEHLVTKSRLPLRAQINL

KSP ATPase [4] = molecular target: T1, KSP ATPase; assay: Microtubule-activated KSP ATPase kinetic assay; format: biochemical
PI3Kδ = PI3Kδ (Homo sapiens, UniProt O00329); assay: PI3Kδ inhibition assay; format: biochemical
PI3Kδ, sequence (O00329 whole entry): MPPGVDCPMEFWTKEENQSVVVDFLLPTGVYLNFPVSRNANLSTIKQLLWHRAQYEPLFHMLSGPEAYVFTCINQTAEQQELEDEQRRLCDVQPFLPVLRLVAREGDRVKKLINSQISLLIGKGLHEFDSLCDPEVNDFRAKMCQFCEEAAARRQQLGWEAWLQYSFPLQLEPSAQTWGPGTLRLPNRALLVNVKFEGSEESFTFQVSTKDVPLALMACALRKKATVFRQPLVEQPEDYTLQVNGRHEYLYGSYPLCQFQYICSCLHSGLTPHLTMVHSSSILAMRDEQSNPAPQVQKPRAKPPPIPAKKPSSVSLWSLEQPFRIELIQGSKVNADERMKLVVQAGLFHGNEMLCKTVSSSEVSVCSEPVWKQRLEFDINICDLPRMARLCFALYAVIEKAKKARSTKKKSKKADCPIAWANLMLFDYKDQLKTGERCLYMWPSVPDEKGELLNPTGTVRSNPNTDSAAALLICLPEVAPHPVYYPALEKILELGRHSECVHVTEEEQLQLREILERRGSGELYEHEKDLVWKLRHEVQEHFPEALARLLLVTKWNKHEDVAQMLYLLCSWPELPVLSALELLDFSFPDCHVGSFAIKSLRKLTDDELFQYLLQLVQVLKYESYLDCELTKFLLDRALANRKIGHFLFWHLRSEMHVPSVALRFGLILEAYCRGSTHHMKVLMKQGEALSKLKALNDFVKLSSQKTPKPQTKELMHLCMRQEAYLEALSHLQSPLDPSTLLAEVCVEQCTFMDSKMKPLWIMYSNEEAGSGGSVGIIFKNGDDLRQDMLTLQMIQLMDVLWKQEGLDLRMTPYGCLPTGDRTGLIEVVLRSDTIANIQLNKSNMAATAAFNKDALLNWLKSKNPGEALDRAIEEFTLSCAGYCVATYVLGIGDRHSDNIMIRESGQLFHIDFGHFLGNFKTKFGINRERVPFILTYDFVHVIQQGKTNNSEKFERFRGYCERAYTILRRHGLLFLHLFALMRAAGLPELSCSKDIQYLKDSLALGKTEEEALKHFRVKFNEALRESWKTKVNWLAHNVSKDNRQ
PI3Kδ, sequence (P27986 whole entry partner): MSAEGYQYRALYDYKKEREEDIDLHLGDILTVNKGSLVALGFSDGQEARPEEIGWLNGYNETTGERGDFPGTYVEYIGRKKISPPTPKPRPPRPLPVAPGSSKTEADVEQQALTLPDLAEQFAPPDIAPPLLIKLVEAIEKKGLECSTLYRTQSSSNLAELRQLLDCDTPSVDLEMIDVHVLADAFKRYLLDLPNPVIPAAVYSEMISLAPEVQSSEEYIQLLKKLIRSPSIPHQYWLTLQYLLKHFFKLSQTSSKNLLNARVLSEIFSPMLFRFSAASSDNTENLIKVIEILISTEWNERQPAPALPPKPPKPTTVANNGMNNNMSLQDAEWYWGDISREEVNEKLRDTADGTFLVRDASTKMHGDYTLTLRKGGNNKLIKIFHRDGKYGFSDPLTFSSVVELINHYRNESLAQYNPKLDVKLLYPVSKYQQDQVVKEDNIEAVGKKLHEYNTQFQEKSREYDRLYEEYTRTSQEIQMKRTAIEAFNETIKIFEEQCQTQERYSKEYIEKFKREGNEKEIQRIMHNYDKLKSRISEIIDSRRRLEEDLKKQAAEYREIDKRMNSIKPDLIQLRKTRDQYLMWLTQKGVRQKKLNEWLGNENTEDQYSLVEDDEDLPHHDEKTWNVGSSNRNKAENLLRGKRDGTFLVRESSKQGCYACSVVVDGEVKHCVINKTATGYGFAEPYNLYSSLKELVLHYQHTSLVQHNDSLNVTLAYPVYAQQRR

MDA-MB-231 cells [5] = assay: Morphological study by inverted microscope; format: cell-based; details: 48 h
Procedure, shortened: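 MDA-MB-231 cells were grown in DMEM with 10% FBS and 1% streptomycin/penicillin at 37 °C, 5% CO2. They were treated with varying concentrations of test compound for 48 h and examined by inverted light microscopy. Phenotypic changes were scored as cell shrinkage, apoptotic body formation and membrane blebbing.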

MDA-MB-231 cells [6] = assay: Annexin V-FITC/PI flow cytometry; format: cell-based; details: MDA-MB-231, Annexin V-FITC & PI, post-treatment
Procedure, shortened: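 MDA-MB-231 cells were kept in DMEM with 10% FBS and 1% streptomycin/penicillin at 37 °C under 5% CO2. Cells were treated with the test compound for 48 h, with doxorubicin as the standard and untreated cells for comparison. Cells were then harvested, rinsed, suspended in PBS, stained with Annexin V-FITC/PI and held 20 min in the dark before flow cytometry. Early apoptosis was Annexin V+/PI−; late apoptosis was Annexin V+/PI+.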

MDA-MB-231 cells [7] = assay: DNA fragmentation by gel electrophoresis; format: cell-based; details: post-treatment
Procedure, shortened: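 MDA-MB-231 cells kept in DMEM with 10% FBS and 1% streptomycin/penicillin at 37 °C, 5% CO2. Genomic DNA was extracted with a commercial kit from cells before and after test compound treatment, and its quality was checked by nanodrop. DNA plus 1X loading dye was run on agarose gel, viewed under a UV transilluminator and imaged on a gel documentation system. Doxorubicin served as reference.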

MDA-MB-231 cells [8] = assay: qRT-PCR relative gene expression of P53, BAX and BCL-2; format: cell-based; details: MDA-MB-231, 48 h
Procedure, shortened: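 RNA was extracted from cells after 48 h of treatment with test compound, and its purity was checked by nanodrop. P53, BAX and BCL-2 expression was normalised to β-actin as the housekeeping gene. Treated and untreated cells were compared by ANOVA.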

[9] = MDA-MB-231, 24 h, read-out: IC50 after 24 h (µM)
[10] = MDA-MB-231, 24 h, read-out: IC50 after 24 h in µg/mL
[11] = MDA-MB-231, 48 h, read-out: IC50 after 48 h (µM)
[12] = MDA-MB-231, 48 h, read-out: IC50 after 48 h in µg/mL

Compound | IC50 [1, 9] [µM] | IC50 [1, 10] [µg/mL] | IC50 [1, 11] [µM] | IC50 [1, 12] [µg/mL] | IC50 at 48 h [2] | inhibition at 2 µM (KSP ATPase [3]) [%] | IC50 (KSP ATPase [4]) [µM] | IC50 (PI3Kδ) [µM] | Morphological changes of treated cells (MDA-MB-231 cells [5]) | Number of cells in the early and late apoptosis versus untreated cells (MDA-MB-231 cells [6]) | DNA fragmentation (MDA-MB-231 cells [7]) | Relative gene expression of BAX (MDA-MB-231 cells [8]) | Relative gene expression of BCL-2 (MDA-MB-231 cells [8]) | Relative gene expression of P53 (MDA-MB-231 cells [8])
O=c1c2cc(Cl)ccc2nc(S)n1-c1ccc(F)cc1 [Compound 1, 6-Chloro-3-(4-fluorophenyl)-2-mercaptoquinazolin-4(3H)-one] | 44.3 | 13.6 ± 0.12 | 23.6 | 7.23 ± 0.15 | 80 µg/mL and 261 µM | – | – | – | – | – | – | – | – | –
CCSc1nc2ccc(Cl)cc2c(=O)n1-c1ccc(F)cc1 [Compound 3a, 6-Chloro-2-(ethylthio)-3-(4-fluorophenyl)quinazolin-4(3H)-one] | 28.5 | 9.54 ± 0.11 | 14.5 | 4.86 ± 0.18 | 98.3 µg/mL and 294 µM | 88.3 ± 3.86 | 0.0887 ± 0.00316 | 0.0382 ± 0.00215 | cell shrinkage, apoptotic bodies formation, and membrane blebbing | significant increase | internucleosomal fragmentation was noticed | significant overexpression | downregulation | significant overexpression
CC(C)=CCSc1nc2ccc(Cl)cc2c(=O)n1-c1ccc(F)cc1 [Compound 3b, 6-Chloro-3-(4-fluorophenyl)-2-((3-methylbut-2-en-1-yl)thio)quinazolin-4(3H)-one] | 47.5 | 17.8 ± 0.12 | 16.3 | 6.1 ± 0.1 | 98 µg/mL and 261 µM | 89.6 ± 3.42 | 0.0858 | 0.0323 ± 0.00218 | cell shrinkage, apoptotic bodies formation, and membrane blebbing | significant increase | internucleosomal fragmentation was noticed | significant overexpression | downregulation | significant overexpression
CCOC(=O)CSc1nc2ccc(Cl)cc2c(=O)n1-c1ccc(F)cc1 [Compound 3c, Ethyl 2-((6-chloro-3-(4-fluorophenyl)-4-oxo-3,4-dihydroquinazolin-2-yl)thio)acetate] | 56 | 22 ± 0.13 | 17.8 | 7.01 ± 0.12 | 58.3 µg/mL and 148 µM | – | – | – | – | – | – | – | – | –
O=c1c2cc(Cl)ccc2nc(SCc2ccc(C(F)(F)F)cc2)n1-c1ccc(F)cc1 [Compound 3f, 6-Chloro-3-(4-fluorophenyl)-2-((4-(trifluoromethyl)benzyl)thio)quinazolin-4(3H)-one] | 58.9 | 27.39 ± 0.1 | 37 | 17.19 ± 0.12 | 67.8 µg/mL and 146 µM | – | – | – | – | – | – | – | – | –
O=c1c2cc(Cl)ccc2nc(SCc2cc(C(F)(F)F)cc(C(F)(F)F)c2)n1-c1ccc(F)cc1 [Compound 3g, 2-((3,5-Bis(trifluoromethyl)benzyl)thio)-6-chloro-3-(4-fluorophenyl)quinazolin-4(3H)-one] | 50.5 | 26.92 ± 0.09 | 38.1 | 20.3 ± 0.23 | 70.4 µg/mL and 132 µM | 90.5 ± 2.16 | 0.0774 | 0.0578 ± 0.00275 | – | – | – | – | – | –
O=c1c2cc(Cl)ccc2nc(SCc2ccc(Br)cc2F)n1-c1ccc(F)cc1 [Compound 3h, 2-((4-Bromo-2-fluorobenzyl)thio)-6-chloro-3-(4-fluorophenyl)quinazolin-4(3H)-one] | 30.2 | 14.89 ± 0.11 | 16.5 | 8.14 ± 0.13 | 51.4 µg/mL and 104 µM | 92.6 ± 2.35 | 0.0735 | 0.0538 ± 0.0031 | – | – | – | – | – | –
COc1cccc2c1C(=O)c1c(O)c3c(c(O)c1C2=O)C[C@@](O)(C(=O)CO)C[C@@H]3O[C@H]1C[C@H](N)[C@H](O)[C@H](C)O1 [Doxorubicin, reference compound] | – | – | 1.41 | 0.77 ± 0.14 | 40.5 µg/mL and 74.5 µM | – | – | – | – | – | – | – | – | –
Cc1ccc(C(=O)N(CCCN)[C@@H](c2nc3cc(Cl)ccc3c(=O)n2Cc2ccccc2)C(C)C)cc1 [Ispinesib, reference compound] | – | – | – | – | – | 95.5 ± 2.24 | – | – | – | – | – | – | – | –

Continued, in another order:

IC50 [1, 9] [µM] | IC50 [1, 10] [µg/mL] | IC50 [1, 11] [µM] | IC50 [1, 12] [µg/mL] | IC50 at 48 h [2] | inhibition at 2 µM (KSP ATPase [3]) [%] | Compound | IC50 (KSP ATPase [4]) [µM] | IC50 (PI3Kδ) [µM] | Morphological changes of treated cells (MDA-MB-231 cells [5]) | Number of cells in the early and late apoptosis versus untreated cells (MDA-MB-231 cells [6]) | DNA fragmentation (MDA-MB-231 cells [7]) | Relative gene expression of BAX (MDA-MB-231 cells [8]) | Relative gene expression of BCL-2 (MDA-MB-231 cells [8]) | Relative gene expression of P53 (MDA-MB-231 cells [8])
21 | 9.05 ± 0.1 | 15.3 | 6.59 ± 0.09 | 65.4 µg/mL and 152 µM | – | O=c1c2cc(Cl)ccc2nc(SCc2ccc(Cl)cc2)n1-c1ccc(F)cc1 [Compound 3d, 6-Chloro-2-((4-chlorobenzyl)thio)-3-(4-fluorophenyl)quinazolin-4(3H)-one] | – | – | – | – | – | – | – | –
95.6 | 40.33 ± 0.11 | 62.8 | 26.49 ± 0.13 | 86.5 µg/mL and 205 µM | – | N#Cc1ccc(CSc2nc3ccc(Cl)cc3c(=O)n2-c2ccc(F)cc2)cc1 [Compound 3i, 4-(((6-Chloro-3-(4-fluorophenyl)-4-oxo-3,4-dihydroquinazolin-2-yl)thio)methyl)benzonitrile] | – | – | – | – | – | – | – | –
50.9 | 22.48 ± 0.12 | 31.6 | 13.96 ± 0.12 | 78.3 µg/mL and 177 µM | – | O=c1c2cc(Cl)ccc2nc(SCc2ccc([N+](=O)[O-])cc2)n1-c1ccc(F)cc1 [Compound 3j, 6-Chloro-3-(4-fluorophenyl)-2-((4-nitrobenzyl)thio)quinazolin-4(3H)-one] | – | – | – | – | – | – | – | –
38 | 17.71 ± 0.14 | 18.4 | 8.57 ± 0.1 | 80.5 µg/mL and 173 µM | – | O=C1c2ccccc2C(=O)N1CSc1nc2ccc(Cl)cc2c(=O)n1-c1ccc(F)cc1 [Compound 3k, 2-(((6-Chloro-3-(4-fluorophenyl)-4-oxo-3,4-dihydroquinazolin-2-yl)thio)methyl)isoindoline-1,3-dione] | – | – | – | – | – | – | – | –
26.9 | 13.18 ± 0.13 | 14.2 | 6.98 ± 0.12 | 79 µg/mL and 161 µM | – | O=C(CSc1nc2ccc(Cl)cc2c(=O)n1-c1ccc(F)cc1)Nc1cccc2ccccc12 [Compound 3l, 2-((6-Chloro-3-(4-fluorophenyl)-4-oxo-3,4-dihydroquinazolin-2-yl)thio)-N-(naphthalen-1-yl)acetamide] | – | – | – | – | – | – | – | –

Reference: PMC10864842 (Saudi Pharmaceutical Journal : SPJ, 2024)
